Data on one molecule can be found in ChEMBL document CHEMBL4725345, “DFG-1 Residue Controls Inhibitor Binding Mode and Affinity, Providing a Basis for Rational Design of Kinase Inhibitor Selectivity” (J Med Chem, 2020).

A word on the ΔTm: it is the change in melting temperature against a reference sample.

Assay [1] deals with Serine/threonine-protein kinase pim-1 (Homo sapiens) (UniProt P11309). In words: Binding affinity to PIM1 (unknown origin) assessed as change in melting temperature at 10 uM incubated for 10 mins using SYPRO orange dye by RT-PCR-based fluorescence assay.
Assay [2] has as its target TGF-beta receptor type-1 (Homo sapiens) (UniProt P36897). In words: Binding affinity to TGFBR1 (unknown origin) assessed as change in melting temperature at 10 uM incubated for 10 mins using SYPRO orange dye by RT-PCR-based fluorescence assay. The method, boiled down:
(§1)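 Recombinant kinase domain at 2 μM in 10 mM HEPES pH 7.5, 500 mM NaCl, mixed with 10 μM inhibitor for 10 min at room temperature; SYPRO orange added at 1:1000; temperature-dependent unfolding fluorescence read on a real-time PCR instrument; Tm shift derived by a previously described method.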

For assay [3], the species on record is Homo sapiens. In words: Binding affinity to RSK4B (unknown origin) assessed as change in melting temperature at 10 uM incubated for 10 mins using SYPRO orange dye by RT-PCR-based fluorescence assay. The essentials: as §1
The target of assay [4] is Ribosomal protein S6 kinase alpha-1 (Homo sapiens) (UniProt Q15418). Kind of assay: Binding affinity to RSK1B (unknown origin) assessed as change in melting temperature at 10 uM incubated for 10 mins using SYPRO orange dye by RT-PCR-based fluorescence assay.
Assay [5] concerns the target Activin receptor type-2B (Homo sapiens) (UniProt Q13705). In words: Binding affinity to ACTR2B (unknown origin) assessed as change in melting temperature at 10 uM incubated for 10 mins using SYPRO orange dye by RT-PCR-based fluorescence assay. The essentials:
as §1

Assay [6] addresses Casein kinase I isoform epsilon (Homo sapiens) (UniProt P49674). In words: Binding affinity to CSNK1E (unknown origin) assessed as change in melting temperature at 10 uM incubated for 10 mins using SYPRO orange dye by RT-PCR-based fluorescence assay. The method, boiled down: as §1
For assay [7], the target named is Serine/threonine-protein kinase 17B (Homo sapiens) (UniProt O94768). Kind of assay: Binding affinity to DRAK2 (unknown origin) assessed as change in melting temperature at 10 uM incubated for 10 mins using SYPRO orange dye by RT-PCR-based fluorescence assay. The method, boiled down:
as §1

In assay [8] the target is Activin receptor type-1-like (Homo sapiens) (UniProt P37023). In words: Binding affinity to ACVRL1 (unknown origin) assessed as change in melting temperature at 10 uM incubated for 10 mins using SYPRO orange dye by RT-PCR-based fluorescence assay. The method, boiled down: as §1
The target in assay [9] is Glycogen synthase kinase-3 beta (Homo sapiens) (UniProt P49841). In words: Binding affinity to GSK3B (unknown origin) assessed as change in melting temperature at 10 uM incubated for 10 mins using SYPRO orange dye by RT-PCR-based fluorescence assay. The essentials: as §1
In assay [10] the target is Receptor-interacting serine/threonine-protein kinase 2 (Homo sapiens) (UniProt O43353). Kind of assay: Binding affinity to RIPK2 (unknown origin) assessed as change in melting temperature at 10 uM incubated for 10 mins using SYPRO orange dye by RT-PCR-based fluorescence assay. The essentials: as §1
In assay [11] the target is Activin receptor type-1B (Homo sapiens) (UniProt P36896). Kind of assay: Binding affinity to ACVR1B (unknown origin) assessed as change in melting temperature at 10 uM incubated for 10 mins using SYPRO orange dye by RT-PCR-based fluorescence assay. The essentials: as §1
The target in assay [12] is Dual specificity protein kinase CLK2 (Homo sapiens) (UniProt P49760). Conditions: dose 10.0 µM, time 10.0 min.
Assay [13] concerns the target Dual specificity protein kinase CLK4 (Homo sapiens, UniProt Q9HAZ1). Conditions: dose 10.0 µM, time 10.0 min.
Assay [14] addresses Myosin light chain kinase family member 4 (Homo sapiens) (UniProt Q86YV6). Kind of assay: Binding affinity to SgK085 (unknown origin) assessed as change in melting temperature at 10 uM incubated for 10 mins using SYPRO orange dye by RT-PCR-based fluorescence assay. The essentials:
as §1

The target in assay [15] is Bone morphogenetic protein receptor type-1B (Homo sapiens) (UniProt O00238). Kind of assay: Binding affinity to BMPR1B (unknown origin) assessed as change in melting temperature at 10 uM incubated for 10 mins using SYPRO orange dye by RT-PCR-based fluorescence assay. The essentials:
as §1

Assay [16] addresses T1, Serine/threonine-protein kinase haspin (Homo sapiens) (UniProt Q8TF76).
T1 sequence (whole entry): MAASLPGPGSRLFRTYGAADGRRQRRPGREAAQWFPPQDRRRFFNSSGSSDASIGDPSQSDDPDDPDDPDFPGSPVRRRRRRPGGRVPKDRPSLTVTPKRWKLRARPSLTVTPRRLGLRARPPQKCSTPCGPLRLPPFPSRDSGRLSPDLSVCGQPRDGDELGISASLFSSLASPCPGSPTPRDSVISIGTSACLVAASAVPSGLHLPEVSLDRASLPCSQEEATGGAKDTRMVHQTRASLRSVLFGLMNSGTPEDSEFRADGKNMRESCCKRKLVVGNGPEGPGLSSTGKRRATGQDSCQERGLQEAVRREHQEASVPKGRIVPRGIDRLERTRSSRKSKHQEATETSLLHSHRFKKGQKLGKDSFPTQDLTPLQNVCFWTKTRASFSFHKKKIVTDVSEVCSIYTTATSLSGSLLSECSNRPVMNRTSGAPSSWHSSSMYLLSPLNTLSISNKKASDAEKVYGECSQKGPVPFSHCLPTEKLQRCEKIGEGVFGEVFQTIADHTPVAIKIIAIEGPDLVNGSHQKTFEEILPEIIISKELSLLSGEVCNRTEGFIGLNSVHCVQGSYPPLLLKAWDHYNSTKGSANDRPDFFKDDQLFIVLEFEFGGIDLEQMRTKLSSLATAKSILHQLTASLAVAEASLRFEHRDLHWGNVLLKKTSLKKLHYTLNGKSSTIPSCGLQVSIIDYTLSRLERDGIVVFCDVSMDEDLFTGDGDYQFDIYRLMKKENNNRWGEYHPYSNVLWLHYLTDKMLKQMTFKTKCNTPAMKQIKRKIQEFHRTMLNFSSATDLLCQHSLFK
Kind of assay: Binding affinity to haspin (unknown origin) assessed as change in melting temperature at 10 uM incubated for 10 mins using SYPRO orange dye by RT-PCR-based fluorescence assay. The essentials: as §1

Assay [17] deals with TGF-beta receptor type-2 (Homo sapiens) (UniProt P37173). In words: Binding affinity to TGFBR2 (unknown origin) assessed as change in melting temperature at 10 uM incubated for 10 mins using SYPRO orange dye by RT-PCR-based fluorescence assay. The essentials:
as §1

Assay [18] has as its target Serine/threonine-protein kinase pim-2 (Homo sapiens) (UniProt Q9P1W9). In words: Binding affinity to PIM2 (unknown origin) assessed as change in melting temperature at 10 uM incubated for 10 mins using SYPRO orange dye by RT-PCR-based fluorescence assay. The essentials:
as §1

In assay [19] the target is Bone morphogenetic protein receptor type-2 (Homo sapiens) (UniProt Q13873). Kind of assay: Binding affinity to BMPR2 (unknown origin) assessed as change in melting temperature at 10 uM incubated for 10 mins using SYPRO orange dye by RT-PCR-based fluorescence assay. The method, boiled down: as §1
In assay [20] the target is AP2-associated protein kinase 1 (Homo sapiens) (UniProt Q2M2I8). Kind of assay: Binding affinity to AAK1 (unknown origin) assessed as change in melting temperature at 10 uM incubated for 10 mins using SYPRO orange dye by RT-PCR-based fluorescence assay. The method, boiled down: as §1

Chain of Ribosomal protein S6 kinase alpha-1 (Homo sapiens) (Q15418 whole entry, looked up): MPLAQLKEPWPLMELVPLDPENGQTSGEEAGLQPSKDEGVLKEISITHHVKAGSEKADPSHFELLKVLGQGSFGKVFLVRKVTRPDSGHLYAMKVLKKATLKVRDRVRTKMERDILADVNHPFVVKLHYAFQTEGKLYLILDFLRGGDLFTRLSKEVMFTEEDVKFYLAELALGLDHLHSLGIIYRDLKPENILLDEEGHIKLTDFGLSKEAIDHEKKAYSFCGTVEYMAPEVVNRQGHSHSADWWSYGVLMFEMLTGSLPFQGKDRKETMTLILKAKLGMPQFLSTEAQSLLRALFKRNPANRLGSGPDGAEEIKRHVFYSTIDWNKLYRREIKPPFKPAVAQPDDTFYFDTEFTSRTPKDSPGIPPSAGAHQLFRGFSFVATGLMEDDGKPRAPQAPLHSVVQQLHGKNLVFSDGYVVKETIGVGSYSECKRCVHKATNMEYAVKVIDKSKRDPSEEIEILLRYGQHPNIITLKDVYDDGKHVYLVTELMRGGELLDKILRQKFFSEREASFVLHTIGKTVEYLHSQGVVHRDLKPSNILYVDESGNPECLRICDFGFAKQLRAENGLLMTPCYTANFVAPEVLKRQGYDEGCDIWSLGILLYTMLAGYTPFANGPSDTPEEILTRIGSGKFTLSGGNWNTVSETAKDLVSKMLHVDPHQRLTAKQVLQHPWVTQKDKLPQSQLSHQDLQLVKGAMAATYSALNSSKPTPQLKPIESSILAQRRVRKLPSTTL
Chain of Serine/threonine-protein kinase 17B (Homo sapiens) (O94768 whole entry): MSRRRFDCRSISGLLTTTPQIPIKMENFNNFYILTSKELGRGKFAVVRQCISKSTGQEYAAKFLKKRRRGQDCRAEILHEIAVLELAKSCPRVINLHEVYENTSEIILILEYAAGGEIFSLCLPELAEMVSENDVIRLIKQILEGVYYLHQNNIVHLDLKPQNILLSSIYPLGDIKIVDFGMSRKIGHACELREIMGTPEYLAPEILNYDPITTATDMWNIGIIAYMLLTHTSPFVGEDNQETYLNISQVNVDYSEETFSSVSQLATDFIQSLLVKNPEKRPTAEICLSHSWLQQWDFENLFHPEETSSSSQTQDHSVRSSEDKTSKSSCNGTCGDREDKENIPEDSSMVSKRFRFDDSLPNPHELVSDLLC
Chain of Receptor-interacting serine/threonine-protein kinase 2 (Homo sapiens) (O43353 whole entry): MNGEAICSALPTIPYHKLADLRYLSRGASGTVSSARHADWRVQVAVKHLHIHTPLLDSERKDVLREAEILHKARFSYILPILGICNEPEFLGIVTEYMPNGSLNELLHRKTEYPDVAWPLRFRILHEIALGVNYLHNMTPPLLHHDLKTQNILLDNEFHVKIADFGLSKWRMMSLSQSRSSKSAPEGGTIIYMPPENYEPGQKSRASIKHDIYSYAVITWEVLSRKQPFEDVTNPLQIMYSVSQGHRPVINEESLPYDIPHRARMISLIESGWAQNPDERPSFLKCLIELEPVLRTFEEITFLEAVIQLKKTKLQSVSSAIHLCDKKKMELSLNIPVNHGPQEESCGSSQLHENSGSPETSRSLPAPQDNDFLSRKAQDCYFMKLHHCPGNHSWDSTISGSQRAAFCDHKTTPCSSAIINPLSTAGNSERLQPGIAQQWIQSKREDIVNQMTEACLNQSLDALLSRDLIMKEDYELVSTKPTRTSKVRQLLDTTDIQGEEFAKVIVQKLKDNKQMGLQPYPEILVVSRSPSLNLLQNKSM
Chain of Bone morphogenetic protein receptor type-1B (Homo sapiens) (O00238 whole entry): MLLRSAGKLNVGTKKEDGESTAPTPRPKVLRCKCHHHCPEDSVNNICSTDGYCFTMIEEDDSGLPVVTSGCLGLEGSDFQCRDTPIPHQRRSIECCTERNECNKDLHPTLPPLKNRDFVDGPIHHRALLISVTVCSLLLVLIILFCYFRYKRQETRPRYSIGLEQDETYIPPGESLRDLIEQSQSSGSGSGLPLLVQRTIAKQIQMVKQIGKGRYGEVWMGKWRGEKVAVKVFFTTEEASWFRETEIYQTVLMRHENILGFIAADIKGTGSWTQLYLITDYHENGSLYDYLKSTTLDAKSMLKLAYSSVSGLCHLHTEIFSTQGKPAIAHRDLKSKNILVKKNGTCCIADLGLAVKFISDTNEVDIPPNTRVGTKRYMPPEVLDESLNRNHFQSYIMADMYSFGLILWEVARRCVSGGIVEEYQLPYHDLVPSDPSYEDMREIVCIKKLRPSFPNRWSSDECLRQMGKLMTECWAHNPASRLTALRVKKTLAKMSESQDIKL
Chain of Casein kinase I isoform epsilon (Homo sapiens) (P49674 whole entry, looked up, canonical isoform): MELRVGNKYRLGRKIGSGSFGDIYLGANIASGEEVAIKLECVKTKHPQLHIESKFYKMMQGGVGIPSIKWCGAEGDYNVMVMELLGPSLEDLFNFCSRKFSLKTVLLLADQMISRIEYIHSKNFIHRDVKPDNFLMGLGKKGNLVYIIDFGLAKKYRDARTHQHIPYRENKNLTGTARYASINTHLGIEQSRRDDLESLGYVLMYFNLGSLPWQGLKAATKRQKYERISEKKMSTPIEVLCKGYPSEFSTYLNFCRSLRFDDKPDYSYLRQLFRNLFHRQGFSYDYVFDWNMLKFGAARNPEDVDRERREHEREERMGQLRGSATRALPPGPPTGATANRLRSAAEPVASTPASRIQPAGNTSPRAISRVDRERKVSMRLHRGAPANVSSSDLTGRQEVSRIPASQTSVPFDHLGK
Chain of Serine/threonine-protein kinase pim-1 (Homo sapiens) (P11309 whole entry, looked up): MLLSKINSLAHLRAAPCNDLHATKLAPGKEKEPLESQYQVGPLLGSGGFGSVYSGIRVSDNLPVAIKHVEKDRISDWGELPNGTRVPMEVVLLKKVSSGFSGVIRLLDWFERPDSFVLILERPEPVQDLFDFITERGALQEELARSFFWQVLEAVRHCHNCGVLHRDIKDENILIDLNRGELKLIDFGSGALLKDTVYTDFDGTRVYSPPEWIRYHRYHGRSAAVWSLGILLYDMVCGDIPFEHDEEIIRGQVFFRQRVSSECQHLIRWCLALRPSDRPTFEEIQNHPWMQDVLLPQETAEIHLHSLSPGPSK
Chain of Myosin light chain kinase family member 4 (Homo sapiens) (Q86YV6 whole entry): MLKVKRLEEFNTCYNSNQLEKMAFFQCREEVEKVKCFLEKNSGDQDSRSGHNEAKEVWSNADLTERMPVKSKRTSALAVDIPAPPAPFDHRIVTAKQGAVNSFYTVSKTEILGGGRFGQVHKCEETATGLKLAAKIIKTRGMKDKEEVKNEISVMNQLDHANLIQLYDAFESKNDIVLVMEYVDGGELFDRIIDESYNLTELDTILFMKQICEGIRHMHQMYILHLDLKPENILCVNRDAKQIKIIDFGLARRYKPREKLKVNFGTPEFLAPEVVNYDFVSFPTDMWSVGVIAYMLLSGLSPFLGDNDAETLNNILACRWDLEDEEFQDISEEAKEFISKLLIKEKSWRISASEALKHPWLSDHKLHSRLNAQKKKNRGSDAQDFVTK
Chain of Bone morphogenetic protein receptor type-2 (Homo sapiens) (Q13873 whole entry): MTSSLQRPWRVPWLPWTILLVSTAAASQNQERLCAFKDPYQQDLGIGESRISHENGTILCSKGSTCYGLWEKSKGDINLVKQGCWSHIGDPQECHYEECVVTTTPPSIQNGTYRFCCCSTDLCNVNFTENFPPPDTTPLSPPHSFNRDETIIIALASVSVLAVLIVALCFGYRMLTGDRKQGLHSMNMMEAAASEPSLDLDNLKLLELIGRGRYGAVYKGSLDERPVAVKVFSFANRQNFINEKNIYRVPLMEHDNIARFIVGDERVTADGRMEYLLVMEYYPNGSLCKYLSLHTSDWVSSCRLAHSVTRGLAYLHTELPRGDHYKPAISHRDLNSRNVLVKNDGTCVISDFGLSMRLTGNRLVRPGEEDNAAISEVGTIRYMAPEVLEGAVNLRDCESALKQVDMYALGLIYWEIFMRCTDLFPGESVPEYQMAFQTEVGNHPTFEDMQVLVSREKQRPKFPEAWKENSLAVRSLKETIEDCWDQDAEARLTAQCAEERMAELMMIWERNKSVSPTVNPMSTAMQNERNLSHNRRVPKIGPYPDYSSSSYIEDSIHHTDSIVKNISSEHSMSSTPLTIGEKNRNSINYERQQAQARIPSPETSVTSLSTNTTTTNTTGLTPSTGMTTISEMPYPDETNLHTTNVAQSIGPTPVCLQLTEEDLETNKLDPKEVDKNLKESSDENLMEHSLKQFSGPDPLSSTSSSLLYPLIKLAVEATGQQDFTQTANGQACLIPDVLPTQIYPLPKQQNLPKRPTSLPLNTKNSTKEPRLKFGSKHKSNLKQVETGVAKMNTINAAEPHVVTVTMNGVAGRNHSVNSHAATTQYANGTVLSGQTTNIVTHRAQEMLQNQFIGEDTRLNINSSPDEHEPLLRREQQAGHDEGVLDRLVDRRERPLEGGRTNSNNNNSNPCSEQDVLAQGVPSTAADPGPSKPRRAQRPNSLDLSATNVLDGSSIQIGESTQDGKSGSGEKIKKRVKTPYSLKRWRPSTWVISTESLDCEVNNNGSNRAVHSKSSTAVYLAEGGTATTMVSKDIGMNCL
Chain of TGF-beta receptor type-2 (Homo sapiens) (P37173 whole entry): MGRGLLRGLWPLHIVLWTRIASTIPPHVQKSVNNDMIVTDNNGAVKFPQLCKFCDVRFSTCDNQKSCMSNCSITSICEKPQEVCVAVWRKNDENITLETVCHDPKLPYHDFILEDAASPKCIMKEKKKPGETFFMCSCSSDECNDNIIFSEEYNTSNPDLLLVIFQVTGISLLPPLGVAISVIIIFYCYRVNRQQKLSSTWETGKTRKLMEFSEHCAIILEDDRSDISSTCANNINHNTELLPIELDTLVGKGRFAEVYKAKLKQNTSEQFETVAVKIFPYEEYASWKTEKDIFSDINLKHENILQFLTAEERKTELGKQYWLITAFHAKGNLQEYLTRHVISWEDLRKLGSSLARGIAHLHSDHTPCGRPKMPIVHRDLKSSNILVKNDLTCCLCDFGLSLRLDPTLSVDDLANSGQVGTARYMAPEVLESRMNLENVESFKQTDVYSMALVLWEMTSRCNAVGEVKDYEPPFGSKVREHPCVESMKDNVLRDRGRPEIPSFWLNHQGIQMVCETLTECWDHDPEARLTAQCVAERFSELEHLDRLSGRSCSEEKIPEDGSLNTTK

For the molecule `CC(=O)c1cccc(-c2cnc3ccc(NCC4CC4)nn23)c1`, the ΔTm in assay [1] is above 6 °C; in [2], above 6 °C; in assay [3], above 4 °C; in assay [4] it was above 4 °C; in [5], above 6 °C; in assay [6] it was above 4 °C. For the same molecule, the ΔTm is above 4 °C in assay [7]; above 6 °C in [8]; above 4 °C in [9]; above 4 °C in assay [10]; above 6 °C in assay [11]; above 4 °C in assay [12]. The ΔTm was above 6 °C in assay [13]; above 4 °C in assay [14]; above 6 °C in assay [15]; above 6 °C in assay [16]; above 6 °C in [17]; above 4 °C in assay [18]. In addition, the ΔTm in [19] and in assay [20] was above 6 °C throughout.
